# Measurements from different studies.
# Protocols differ between the studies behind these lines.
# Target: Serine/threonine-protein kinase Sgk2 (SGK2, Homo sapiens, UniProt Q9HBY8)
# Residues used in one study (Q9HBY8 1-367): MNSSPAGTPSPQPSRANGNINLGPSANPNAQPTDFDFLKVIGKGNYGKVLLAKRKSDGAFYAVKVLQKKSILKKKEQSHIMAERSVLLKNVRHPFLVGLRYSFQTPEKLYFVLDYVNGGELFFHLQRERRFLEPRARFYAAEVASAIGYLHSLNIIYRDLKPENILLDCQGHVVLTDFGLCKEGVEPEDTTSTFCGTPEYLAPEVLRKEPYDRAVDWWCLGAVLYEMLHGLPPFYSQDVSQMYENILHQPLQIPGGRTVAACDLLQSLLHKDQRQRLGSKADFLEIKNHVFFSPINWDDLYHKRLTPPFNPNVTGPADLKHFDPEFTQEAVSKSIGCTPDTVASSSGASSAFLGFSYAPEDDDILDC
Compound,observed,action,technique,concentration,quantity,result
CCN(CC)CCNC(=O)c1c(C)[nH]c(/C=C2\C(=O)Nc3ccc(F)cc32)c1C,enzyme activity,inhibitor,,10 µM,inhibition,48%
CC(C)(O)[C@H]1CC[C@H](Nc2ccc3ncc(-c4cccc(C(F)(F)F)c4)n3n2)CC1,enzyme activity,inhibitor,,1 µM,remaining activity,96.1%
CC(=O)c1c(NS(C)(=O)=O)c2cc(-c3ccc(Cl)cc3)c(-c3ccc(Cl)cc3Cl)nc2n(C)c1=O,cell-free assay,,competition with immobilised ligand,1 µM,remaining binding,92%
O=C(Nc1cnn(-c2csc(C(=O)NC3COC3)c2)c1)Nc1c(F)cccc1Cl,enzyme activity,inhibitor,,5 µM,remaining activity,88.6%
Nc1ncnc2occ(-c3ccc(NC(=O)Nc4cc(C(F)(F)F)ccc4F)cc3)c12,cell-free assay,inhibitor,,20 µM,remaining signal,13%
CNC(=O)c1cc(Oc2ccc(NC(=O)Nc3ccc(Cl)c(C(F)(F)F)c3)cc2)ccn1,enzyme activity,inhibitor,,0.3 µM,inhibition,3%
CC(C)(C)c1nc2c(s1)c1nc(N)ncc1c1ccc(NS(=O)(=O)c3c(F)cccc3F)c(F)c12,enzyme activity,inhibitor,radiometric,1 µM,remaining activity,91%
O=C(Nc1cnn(-c2csc(C(=O)NC3COC3)c2)c1)Nc1ccccc1Cl,enzyme activity,inhibitor,,5 µM,remaining activity,101%
CN([C@@H]1CCc2c(CC(=O)O)c3cc(S(C)(=O)=O)ccc3n2C1)S(=O)(=O)c1ccc(F)cc1,cell-free assay,,competition with immobilised ligand,1 µM,remaining binding,100%
CCCOc1ccc(OC)c(F)c1C(=O)c1ccc(C(=O)N[C@@H]2CNC[C@H]2NC(=O)c2ccc3[nH]ncc3c2)cc1,enzyme activity,inhibitor,,50 nM,remaining activity,72%
O=C1Nc2ccc(Cl)cc2C1=Cc1cc(Cl)c(O)c(Cl)c1,cell-free assay,,,0.5 µM,remaining signal,89.2%
Cc1ccc(C(=O)Nc2ccc(CN3CCN(C)CC3)c(C(F)(F)F)c2)cc1C#Cc1cnc2cccnn12,enzyme activity,inhibitor,,23.5 nM,remaining activity,76%
CN1CC(Oc2cnc(C#N)cc2-c2ccn3nc(NC(=O)C4CC4)cc3c2)C1,enzyme activity,inhibitor,,1 µM,inhibition,-2%
CCc1ccccc1C(=O)Nc1n[nH]c2c(C)c(F)c(C3C(C#N)=C(C)N(C)C(C)=C3C#N)cc12,cell-free assay,,competition with immobilised ligand,1 µM,remaining binding,100%
Cc1ccc(Nc2nccc(N(C)c3ccc4c(C)n(C)nc4c3)n2)cc1S(N)(=O)=O,enzyme activity,inhibitor,,10 µM,inhibition,10%
Nc1c(C(=O)NCc2ccc(C(=O)NCCCC3CCCCC3)cc2)cnn1-c1ccccc1,cell-free assay,,competition with immobilised ligand,0.1 µM,remaining binding,72%
Cn1cnc(Br)c1C1=CN(c2ncnc3[nH]cnc23)CCS1,enzyme activity,inhibitor,radiometric,2 µM,inhibition,82.2%
Cc1nccc(COC(=O)N2C[C@@H]3[C@@H](CNC(=O)c4ccc5[nH]nnc5c4)[C@@H]3C2)n1,cell-free assay,,competition with immobilised ligand,1 µM,remaining binding,100%
CNc1cccc2cc(C(=O)Nc3ccc(C(=O)O)cc3)c(=O)[nH]c12,enzyme activity,inhibitor,,10 µM,inhibition,-1.2%
CO[C@H]1CC[C@H](CNc2ccc(S(=O)(=O)NC(=O)c3ccc(N4CCN(CC5=C(c6ccc(Cl)cc6)CC(C)(C)CC5)CC4)cc3Oc3cnc4[nH]ccc4c3)cc2[N+](=O)[O-])CC1,cell-free assay,,competition with immobilised ligand,1 µM,remaining binding,91%
Cc1cc(NC(=O)c2cccc3cc(-c4cccc5[nH]nc(N)c45)ccc23)ccc1F,enzyme activity,inhibitor,,0.1 µM,activity vs control,76%
O=C1CCc2cc(Nc3cc(OC4CCOCC4)c([N+](=O)[O-])cc3Cl)ccc2N1,cell-free assay,,competition with immobilised ligand,1 µM,remaining binding,80%
COc1cc2ncnc(Nc3ccc(Oc4ccccc4)cc3C)c2cc1OC,enzyme activity,inhibitor,,1 µM,inhibition,-4%
